# Reference: paper PMC5271563 (ChemMedChem, 2016)
# Entries after “also recorded” stand apart in the source; their conditions may differ.
# What was measured:
# hCD44(21–178) [1] = molecular target: T1, hCD44(21–178) (Homo sapiens, UniProt P16070); experiment: Isothermal Titration Calorimetry; assay type: binding; settings: 23°C, pH 6.7, 5% DMSO
# hCD44(21–178) [2] = molecular target: T1, hCD44(21–178); experiment: NMR binding: 2D [1H,15N]-sofast-HMQC / 1D 1H-aliphatic spectra of 15N-hCD44; settings: for binding by 2D [1H,15N]-sofast-HMQC: 20 μM 15N-hCD44(21–178)
# Method in brief: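 Human CD44 HA-binding domain (Q21–V178) was expressed in E. coli BL21(DE3) gold pLysS in M9 with 15NH4Cl, refolded from urea-solubilised inclusion bodies, and purified as monomer by size exclusion. 2D [1H,15N]-sofast-HMQC (48 scans) and 1D 1H (128 scans) spectra were recorded at 300 K in 50 mM phosphate, 150 mM NaCl, 0.02% NaN3, pH 6.7. Spectra were compared with and without test peptide.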
# hCD44(21–178) [3] = molecular target: T1, hCD44(21–178); experiment: ITC competition; assay type: binding
# hCD44(21–178) [4] = molecular target: T1, hCD44(21–178); experiment: Saturation Transfer Difference; assay type: binding; settings: saturating for 2 seconds at −0.28 ppm
# Method in brief: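 STD spectra used 128 scans, with 2 s saturation on-resonance at −0.28 ppm and off-resonance reference at −10 ppm. Samples contained hCD44(21–178) and test ligand, with HA8 as positive control. Conditions: 300 K in 50 mM phosphate, 150 mM NaCl, 0.02% NaN3, pH 6.7, on a 600 or 700 MHz spectrometer with cryoprobe.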
# hCD44(21–178) [5] = molecular target: T1, hCD44(21–178); experiment: NMR displacement / ternary binding experiments by 2D [1H,15N]-sofast-HMQC
# DF1485 antibody = experiment: 2D [1H,13C]-HSQC of 13C-A6 peptide with antibody; assay type: binding, mouse; settings: 5 μM 13C-A6 peptide, 4 μM DF1485
# Method in brief: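 Test peptide carries a 13C-labelled N-acetyl methyl. 2D [1H,13C]-HSQC spectra were recorded without and with the mouse anti-CD44 monoclonal antibody DF1485 ([…]), using 64 scans and 4096 × 128 complex points. Conditions: 300 K, 600 or 700 MHz with cryoprobe, 50 mM phosphate, 150 mM NaCl, 0.02% NaN3, pH 6.7. Read-out was broadening or chemical shift change of the methyl signal.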
# [6] = Solubility under binding study conditions; assay type: physicochemical; settings: under the binding study conditions
# T1 sequence (P16070 21-178): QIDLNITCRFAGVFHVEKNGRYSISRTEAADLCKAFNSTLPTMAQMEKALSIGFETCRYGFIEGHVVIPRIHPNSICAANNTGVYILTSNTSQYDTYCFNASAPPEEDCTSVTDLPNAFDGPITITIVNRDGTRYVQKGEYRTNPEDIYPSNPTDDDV
molecule,measurement,setting,value
"CC(=O)N[C@H]1[C@H](O[C@H]2[C@H](O)[C@@H](O)[C@H](O[C@H]3[C@H](O)[C@@H](CO)O[C@@H](O[C@H]4[C@H](O)[C@@H](O)[C@H](O[C@H]5[C@H](O)[C@@H](CO)O[C@@H](O[C@H]6[C@H](O)[C@@H](O)[C@H](O[C@H]7[C@H](O)[C@@H](CO)OC(O)[C@@H]7NC(C)=O)O[C@@H]6C(=O)O)[C@@H]5NC(C)=O)O[C@@H]4C(=O)O)[C@@H]3NC(C)=O)O[C@@H]2C(=O)O)O[C@H](CO)[C@@H](O)[C@@H]1O[C@@H]1O[C@H](C(=O)O)[C@@H](O)[C@H](O)[C@H]1O (stereo partly drawn) [HA8, [GlcNAc-GlcUA]4]",enthalpy of binding ΔH (ITC),hCD44(21–178) [1]; hCD44 73 μM titrated with 1.6 mM HA8,-0.7 kcal/mol
same,"chemical shift perturbations in 2D [1H,15N]-sofast-HMQC","hCD44(21–178) [2]; 20 μM hCD44(21–178), 220 μM HA8, 300 K, pH 6.7",widespread perturbations
same,ΔH of HA8 binding in presence of compound 3 (ITC),hCD44(21–178) [3]; 750-fold molar excess (55 mM) compound 3,-0.83 kcal/mol
same,Kd of HA8 in presence of compound 3 (ITC),"hCD44(21–178) [3]; hCD44(21–178) incubated with 750-fold molar excess (55 mM) compound 3, titrated with 1.6 mM HA8, 23°C, pH 6.7, 5% DMSO",37.5 µM
same,STD effect,hCD44(21–178) [4],significant STD effect
Ac-KPSSPPEE-NH2 [A6 Peptide],direct interaction by ITC,hCD44(21–178) [1]; hCD44 73 μM titrated with 1 mM A6 peptide,absence of direct interactions
same,"binding by 2D [1H,15N]-sofast-HMQC","hCD44(21–178) [2]; 500 μM A6 peptide, pH 6.7, listed as A6",could not observe any significant binding
same,"binding by 2D [1H,15N]-sofast-HMQC","hCD44(21–178) [2]; 500 μM A6 peptide, pH 6.7, listed as A6-peptide",absence of appreciable binding
same,"binding by 2D [1H,15N]-sofast-HMQC","hCD44(21–178) [2]; 500 μM A6 peptide, pH 6.7, listed as A6 peptide",No appreciable binding
same,displacement of DF1485 antibody from hCD44(21–178),"hCD44(21–178) [5]; 10 μM 15N-hCD44(21–178), 10 μM DF1485, addition of 500 μM A6 peptide",not displaced
same,binding to hCD44 in complex with HA8,"hCD44(21–178) [5]; A6, 15N-labeled hCD44(21–178)",did not observe significant binding
same,interaction between 13C-A6 peptide and DF1485 antibody,DF1485 antibody,no appreciable binding
Ac-SRPQGPFL-NH2,"binding by 2D [1H,15N]-sofast-HMQC",hCD44(21–178) [2]; 400 μM peptide,no significant binding
H-RLVSYNGIIFFLK-NH2 [A5G27],"binding by 2D [1H,15N]-sofast-HMQC",hCD44(21–178) [2]; 200 μM A5G27,no evidence of binding
same,solubility,[6],limited solubility; also recorded: fairly low solubility
